High-throughput results deposited in PubChem by several laboratories.
CASP6 VEID inh: human caspase-6 inhibitors, primary screen, biochemical, VEID-R110 fluorescence, single point, set 2 | P55212 | purified caspase-6, Z-VEID-R110 cleavage fluorescence | inhibition, % at 12.5 µM | 0.53% of 350,000 active | AID 686996, 2013;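 active means mean inhibition across replicates at least about 35%, with every replicate also reaching that limit, limit read from the data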
Target sequence (P55212 24-179 limits assumed): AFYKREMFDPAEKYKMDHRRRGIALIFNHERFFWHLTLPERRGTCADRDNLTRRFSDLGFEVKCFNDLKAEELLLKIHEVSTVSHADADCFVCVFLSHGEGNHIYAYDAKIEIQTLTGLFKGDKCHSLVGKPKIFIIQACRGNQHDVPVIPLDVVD
Target sequence (P55212 194-293 limits assumed): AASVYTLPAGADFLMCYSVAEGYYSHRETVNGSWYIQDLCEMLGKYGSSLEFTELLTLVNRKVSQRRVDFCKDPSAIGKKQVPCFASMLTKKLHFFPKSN
NSD2 HMT inh: NSD2 histone methyltransferase inhibitors, primary screen, biochemical, AlphaScreen, single concentration, set 2; 0.54% of 310,000 active; Histone-lysine N-methyltransferase NSD2 (Homo sapiens), O96028; inhibition, % at 12.5 µM; NSD2 peptide methylation, 120 min; in the data active means inhibition above about 50%
SIRT5 block: SIRT5 desuccinylase inhibitors, primary screen, biochemical, fluorescence imaging, single point, set 5; 1.1% of 330,000 active; AID 652115, 2013; inhibition, % at 15 µM; Purified SirT5, succinyl-peptide AMC, trypsin-coupled fluorescence; in the data active means inhibition above about 15%
UCH37 inh: inhibitors of human UCH37 deubiquitinase, primary screen, biochemical, Ub-AMC cleavage, fluorescence. Ubiquitin carboxyl-terminal hydrolase isozyme L5 (Homo sapiens), Q9Y5K5. purified proteasome/UCH37. inhibition, % (test concentration not listed). 0.33% of 330,000 active;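 active means mean inhibition over replicate wells above about 20%, limit read from the data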
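Test system – human UCH37 enzyme supplied as purified proteasome complex · Incubation – 30 min preincubation with enzyme, 25 min cleavage at room temperature · Detection – AMC fluorescence from Ub-AMC cleavage, excitation 355 nm, emission 460 nm · Benchmarks – no-proteasome wells (full inhibition) and compound-free wells (no inhibition)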
FGF22 binding: binders of human FGF22 protein, primary screen, FGF22 synaptogenesis inhibitor project, biophysical, thermal shift, single point | 1.5% of 340,000 active | activity (Tm shift, normalised), % at 9.99 µM | Fibroblast growth factor 22 (Homo sapiens), Q9HCT0 | recombinant FGF22 thermal shift, SYPRO orange fluorescence; percent of sucrose octasulfate shift, DMSO zero;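 active means mean Tm shift, scaled 0 neutral to 100 positive control, at about 1.3% or above, every replicate too, limit read from the data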
Target sequence (Q9HCT0 whole entry, looked up): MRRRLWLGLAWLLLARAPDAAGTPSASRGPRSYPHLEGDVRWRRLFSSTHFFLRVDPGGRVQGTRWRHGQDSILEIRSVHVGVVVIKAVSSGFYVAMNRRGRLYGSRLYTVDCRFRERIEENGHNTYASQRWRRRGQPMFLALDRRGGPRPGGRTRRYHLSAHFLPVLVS
Each line names hits and unclear results; the compound was inactive in the other large screens; ! = not confirmed by another sample. Shown are actives, neighbours in structure and some others; about 2.6% of the full set was active somewhere.

O=[N+]([O-])c1cc(C(F)(F)F)ccc1N1CCCC(O)C1 (configuration not stated)	FGF22 binding 43
CC(C)(C)c1ccc(OCCCC(=O)Nc2ccc(S(N)(=O)=O)cc2)cc1	FGF22 binding 44
O=C(C(=O)N1CCOCC1)c1c[nH]c2ccccc12	FGF22 binding 43
C[C@@H]1CN([C@@H](C)CO)C(=O)Cc2cc(NS(=O)(=O)c3ccccc3)ccc2O[C@@H]1CN(C)C(=O)Nc1ccc(C(F)(F)F)cc1	none (no result: NSD2 HMT inh, UCH37 inh)
COc1ccccc1NC(=O)c1ccc2c(c1)nnn2C	FGF22 binding 44
O=C(CCCCCNC(=O)c1ccccc1)NN=Cc1ccco1	none (no result: CASP6 VEID inh, NSD2 HMT inh, SIRT5 block, FGF22 binding)
C/C=C/c1ccc2c(c1)O[C@@H](CN(C)C(=O)NC1CCCCC1)[C@H](C)CN([C@@H](C)CO)S2(=O)=O	none (no result: NSD2 HMT inh, UCH37 inh)
CCC(=O)Nc1cc(-c2cc3ccccc3oc2=O)ccc1OC	FGF22 binding 43
C[C@@H]1CN([C@@H](C)CO)C(=O)c2cccc(NS(=O)(=O)c3ccccc3)c2O[C@H]1CN(C)Cc1ccc(C(=O)O)cc1	none (no result: NSD2 HMT inh, UCH37 inh)
CCCC#Cc1ccc2c(c1)O[C@@H](CN(C)C(=O)Nc1ccc(OC)cc1)[C@@H](C)CN([C@H](C)CO)S2(=O)=O	none (no result: NSD2 HMT inh, UCH37 inh)
N#CNC(=Nc1ccc(F)cc1)SCc1ccccc1	FGF22 binding 44
COc1ccc(NC(=O)Nc2cccc3c2O[C@@H](CN(C)Cc2ccc4c(c2)OCO4)[C@H](C)CN([C@H](C)CO)C3=O)cc1	none (no result: NSD2 HMT inh, UCH37 inh, FGF22 binding)
COC(=O)C1=C(C)N(CC(C)C)C(=S)NC1c1cccc(Br)c1 (configuration not stated)	none (no result: NSD2 HMT inh, SIRT5 block, UCH37 inh)
Cn1nc(CSc2ccccc2)c(C=O)c1Cl	SIRT5 block 15
c1ccc(CON=C(c2ccc(C3CC3)nc2)C2CC2)cc1	none (no result: CASP6 VEID inh, NSD2 HMT inh, SIRT5 block, FGF22 binding)
COCc1nc2ccccc2n1Cc1ccccc1C	SIRT5 block 38
O=C(NCC1CCCO1)C(c1ccc(F)cc1)N(CC1CCCO1)C(=O)c1ccc(-c2ccccc2)[nH]1 (configuration not stated)	CASP6 VEID inh 48
O=C(c1[nH]c(C(F)(F)F)nc1-c1ccccc1)N1CCCN(Cc2ccc(F)cc2)CC1	SIRT5 block 29 (no result: NSD2 HMT inh, UCH37 inh)
C[C@H](CO)N1C[C@H](C)[C@H](CN(C)C(=O)c2ccncc2)Oc2ncc(C3=CCCCC3)cc2C1=O	none (no result: NSD2 HMT inh, UCH37 inh)
O=C(O)COc1ccc(NC(=O)c2ccco2)cc1	none (no result: CASP6 VEID inh, NSD2 HMT inh, SIRT5 block, FGF22 binding)
CCOC(=O)N(C)C[C@H]1OCc2cn(nn2)CCCC(=O)N([C@H](C)CO)C[C@H]1C	SIRT5 block 16.5 (no result: NSD2 HMT inh, UCH37 inh)
C[C@@H]1CN([C@@H](C)CO)S(=O)(=O)c2ccc(/C=C/c3ccccc3)cc2O[C@H]1CN(C)C(=O)NC1CCCC1	SIRT5 block 16 (no result: NSD2 HMT inh, UCH37 inh)
CN(Cc1ccccc1)C(=O)COC(=O)c1cncc(Br)c1	SIRT5 block 17
COc1ccc(NC(=O)Nc2ccc3c(c2)C(=O)N([C@H](C)CO)C[C@@H](C)[C@@H](CN(C)Cc2ccc(C(F)(F)F)cc2)O3)cc1	SIRT5 block 21 (no result: NSD2 HMT inh, UCH37 inh)
O=C(C[C@@H]1CC[C@H]2[C@@H](COC[C@H](O)CN2Cc2ccc(Cl)cc2)O1)NCCc1ccccc1	none (no result: NSD2 HMT inh, UCH37 inh)
CC(C)C#Cc1ccc2c(c1)O[C@@H](CN(C)S(C)(=O)=O)[C@H](C)CN([C@H](C)CO)S2(=O)=O	none (no result: NSD2 HMT inh, UCH37 inh)
C[C@H](CO)N1C[C@H](C)[C@@H](CN(C)Cc2ccncc2)Oc2ccc(NC(=O)C3CC3)cc2CC1=O	none (no result: NSD2 HMT inh, UCH37 inh)
c1coc(-c2nc3ccccc3nc2-c2ccco2)c1	CASP6 VEID inh 69.2 (no result: NSD2 HMT inh)
COc1ccc(S(=O)(=O)N2C[C@@H](O)COC[C@@H]3O[C@@H](CC(=O)NCc4ccc(Cl)c(Cl)c4)CC[C@H]32)cc1	SIRT5 block 15 (no result: NSD2 HMT inh, UCH37 inh)
Cc1ccc(S(=O)(=O)N(C)C[C@@H]2Oc3cc(C#Cc4ccncc4)ccc3S(=O)(=O)N([C@H](C)CO)C[C@H]2C)cc1	SIRT5 block 16 (no result: NSD2 HMT inh, UCH37 inh)
C/C=C/c1ccc2c(c1)O[C@@H](CN(C)C(C)=O)[C@H](C)CN([C@H](C)CO)S2(=O)=O	none (no result: NSD2 HMT inh, UCH37 inh)
O=C(CCS(=O)(=O)c1ccccc1)Nc1ccc(S(=O)(=O)Nc2nccs2)cc1	FGF22 binding 42.9 (no result: SIRT5 block)
Cc1ccc(-n2cccc2/C=C2/C(=N)N3C(=NC2=O)SN=C3S(C)(=O)=O)cc1	none (no result: CASP6 VEID inh, NSD2 HMT inh, SIRT5 block, FGF22 binding)
Nc1nc2c(s1)COc1ccccc1-2	FGF22 binding 43
Cc1ccccc1Cn1c(Cc2ccccc2)nc2ccccc21	none (no result: CASP6 VEID inh, SIRT5 block, FGF22 binding)
Cc1cc(/C=C(/C#N)c2nc3ccccc3[nH]2)c(C)n1-c1ccccc1C(=O)O	none
c1ccc(-c2ccccc2OCc2nnc3n2CCC3)cc1	FGF22 binding 43 (no result: SIRT5 block)
O=C1C(=O)N(CCO)C(c2ccccc2)/C1=C(\O)c1ccccc1 (configuration not stated)	none (no result: NSD2 HMT inh, SIRT5 block)
N#CCCN(C(=O)COC(=O)c1ccc2c(c1)NC(=O)CS2)c1ccc2c(c1)OCCO2	SIRT5 block 37 (no result: FGF22 binding)
NCC[C@@H]1CC[C@H](NC(=O)CCN2CCCCC2)[C@H](CO)O1	none (no result: NSD2 HMT inh, UCH37 inh)
Cc1cc(/C=N/NC(=O)C(O)(c2ccccc2)c2ccccc2)c(C)n1-c1cccc(C(=O)O)c1	CASP6 VEID inh 43 (no result: NSD2 HMT inh, UCH37 inh)
O=C(C1CCC1)N1CCN(c2ccc(C(F)(F)F)cc2[N+](=O)[O-])CC1	none
Cn1c(N=Nc2ccccc2)nc2ccccc21	CASP6 VEID inh 39
O=C(Nc1cc(S(=O)(=O)N2CCCCC2)ccc1O)c1ccccc1NS(=O)(=O)c1ccc(F)cc1	FGF22 binding 1.4!
Cc1cccc(S(=O)(=O)N2C[C@H]3[C@@H](c4ccccc42)[C@@H](CO)N3C(=O)CC2CC2)c1	none (no result: NSD2 HMT inh, UCH37 inh)
CC(C)(C)c1ccc(OCCC(=O)OCC(=O)NC2CC2)cc1	none
N#CC(=NNc1ccc(S(=O)(=O)N2CCOCC2)cc1)C(N)=S	UCH37 inh 22.0 (no result: CASP6 VEID inh, NSD2 HMT inh, SIRT5 block, FGF22 binding)
ClCc1csc(-c2ccccc2Cl)n1	FGF22 binding 43.2
CC(=O)c1ccc(Nc2ccc([N+](=O)[O-])c3nonc23)cc1	none
CC(C)NC(=O)N[C@H]1CC[C@H](CCNC(=O)C2CC2)O[C@@H]1CO	none (no result: NSD2 HMT inh, UCH37 inh)
CNC(=O)/C(C#N)=C/c1ccc(-c2ccc(Cl)cc2)o1	FGF22 binding 1.5 (no result: CASP6 VEID inh)
Cc1ccc(S(=O)(=O)N2c3ccc(S(N)(=O)=O)cc3CC2C)cc1 (configuration not stated)	FGF22 binding 44
